Consider 1 molecule from ChEMBL document CHEMBL4041550, “Structure-Activity Relationship Study of QL47: A Broad-Spectrum Antiviral Agent” (ACS Med Chem Lett, 2017).

Data set [1] relates to dengue virus type 2. Description: Antiviral activity against Dengue virus serotype 2 replicon harboring GVD mutant infected in HuH7 cells assessed as reduction in viral RNA translation at 2 uM measured at 6 hrs post infection by luciferase reporter gene assay relative to control. Also noted: scale not given: the % may be the effect or the level left. It is filed as functional. The gist of the method: (§1)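 Huh7 cells transfected with in vitro-transcribed nonreplicative DENV2(GVD) reporter replicon RNA, then treated immediately with compound at 2 or 10 μM. Intracellular firefly luciferase activity read 6 h post-transfection as a measure of RNA translation and expressed relative to DMSO-treated samples. Mean ± SD of experimental duplicates, n = 3 repeats.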
Background: Replicon systems follow genome replication, usually without infectious particles.

In data set [2] the test system is dengue virus type 2. Description: Antiviral activity against Dengue virus serotype 2 replicon harboring GVD mutant infected in HuH7 cells assessed as reduction in viral RNA translation at 10 uM measured at 6 hrs post infection by luciferase reporter gene assay relative to control. It counts as functional. Also noted: scale not given: the % may be the effect or the level left. In short, it runs like this: as §1

In data set [3] the test system is dengue virus type 2. Description: Antiviral activity against Dengue virus serotype 2 strain New Guinea C infected in HuH7 cells assessed as reduction in log-fold change by measuring focus forming unit at 10 uM measured at 24 hrs post infection by focus forming assay relative to control. It counts as functional, Thailand/NGS-C/1944. In short, it runs like this: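 DENV2-infected Huh7 cells treated with compound at 2 or 10 μM. Infectious virus secreted into culture supernatants at 24 h post-infection/treatment was titred by focus-forming assay. Result expressed as log-fold change relative to DMSO treatment.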

The nature of data set [4]: Half life in mouse hepatic microsomes at 1 uM in presence of NADPH by LC-MS/MS method. It counts as ADME, Microsome. Conditions: liver microsomes. The gist of the method: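 Compound incubated with mouse liver microsomes; half-life (T1/2, min) of the compound reported as a measure of metabolic stability.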
Background: Liver microsomes are vesicles of endoplasmic reticulum, rich in cytochrome P450 enzymes.

In data set [5] the target is T1, Cytoplasmic tyrosine-protein kinase BMX (Homo sapiens, UniProt P51813).
T1 sequence (P51813 whole entry): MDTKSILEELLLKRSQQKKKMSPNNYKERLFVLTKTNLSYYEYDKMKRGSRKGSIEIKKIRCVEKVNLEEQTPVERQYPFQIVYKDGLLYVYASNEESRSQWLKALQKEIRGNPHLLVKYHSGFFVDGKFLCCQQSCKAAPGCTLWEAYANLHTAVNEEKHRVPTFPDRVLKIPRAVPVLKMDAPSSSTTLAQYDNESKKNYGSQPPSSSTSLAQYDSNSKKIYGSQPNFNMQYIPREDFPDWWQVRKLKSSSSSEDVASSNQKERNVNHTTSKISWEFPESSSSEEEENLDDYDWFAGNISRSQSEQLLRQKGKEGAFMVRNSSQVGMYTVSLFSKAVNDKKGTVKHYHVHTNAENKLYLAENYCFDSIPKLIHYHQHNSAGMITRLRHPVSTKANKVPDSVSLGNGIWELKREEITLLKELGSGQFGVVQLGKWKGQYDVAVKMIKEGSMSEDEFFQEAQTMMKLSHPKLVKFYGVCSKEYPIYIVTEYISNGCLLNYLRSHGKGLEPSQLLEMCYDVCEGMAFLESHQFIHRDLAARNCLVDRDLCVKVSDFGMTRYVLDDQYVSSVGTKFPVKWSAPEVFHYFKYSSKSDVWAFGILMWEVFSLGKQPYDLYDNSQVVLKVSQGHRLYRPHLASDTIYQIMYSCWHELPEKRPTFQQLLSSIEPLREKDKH
The experiment in a line: Inhibition of recombinant full length His-tagged human BMX cytoplasmic domain expressed in baculovirus expression system by Z'-Lyte assay. The gist of the method: (§2)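 IC50 against PIM1, PIM2, BTK and BMX determined with Z′-Lyte kinase activity assays.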

The target in data set [6] is Tyrosine-protein kinase BTK (Homo sapiens, UniProt Q06187). The experiment in a line: Inhibition of recombinant full length His-tagged human BTK cytoplasmic domain expressed in baculovirus expression system by Z'-Lyte assay. In short, it runs like this: as §2
Chain of Tyrosine-protein kinase BTK (Q06187 whole entry, the tested form may be a part): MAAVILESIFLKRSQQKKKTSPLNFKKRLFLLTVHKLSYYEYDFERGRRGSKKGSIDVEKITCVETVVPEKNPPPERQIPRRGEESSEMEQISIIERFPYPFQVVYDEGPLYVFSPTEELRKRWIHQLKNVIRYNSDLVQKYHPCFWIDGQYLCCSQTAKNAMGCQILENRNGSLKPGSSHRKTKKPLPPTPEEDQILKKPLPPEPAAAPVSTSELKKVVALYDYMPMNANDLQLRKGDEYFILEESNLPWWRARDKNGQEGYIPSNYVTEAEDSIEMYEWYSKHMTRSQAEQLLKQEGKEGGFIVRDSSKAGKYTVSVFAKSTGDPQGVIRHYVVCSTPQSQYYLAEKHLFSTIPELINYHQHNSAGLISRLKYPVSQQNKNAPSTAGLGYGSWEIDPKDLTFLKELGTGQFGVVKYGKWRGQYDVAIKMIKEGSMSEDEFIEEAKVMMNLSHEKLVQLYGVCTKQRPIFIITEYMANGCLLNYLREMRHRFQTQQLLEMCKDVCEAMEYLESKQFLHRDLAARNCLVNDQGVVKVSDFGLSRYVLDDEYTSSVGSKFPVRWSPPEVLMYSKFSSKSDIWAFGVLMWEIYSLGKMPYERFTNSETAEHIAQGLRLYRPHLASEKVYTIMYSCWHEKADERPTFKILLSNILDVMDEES
Data set [7] is described as follows: Cmax in Swiss albino mouse at 50 mg/kg, ip by LC/MS/MS method. Also noted: dose 50 mg/kg, route intraperitoneal. It counts as ADME, organism-based. The settings on record: in vivo. The gist of the method: (§3)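 Mouse pharmacokinetics after intravenous, oral or intraperitoneal dosing; plasma parameters derived were T1/2, Tmax, Cmax, AUClast, AUCinf, clearance, Vss and oral bioavailability F.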

Data set [8] is described as follows: AUClast in Swiss albino mouse at 10 mg/kg, po by LC/MS/MS method. It counts as ADME, organism-based. Further details: dose 10 mg/kg, time 0 - last, route oral. The settings on record: in vivo.
The nature of data set [9]: AUClast in Swiss albino mouse at 50 mg/kg, ip by LC/MS/MS method. It counts as ADME, organism-based. Further details: dose 50 mg/kg, route intraperitoneal, time 0 - last. The settings on record: in vivo.
Data set [10] can be described thus: Volume of distribution at steady state in Swiss albino mouse at 2 mg/kg, iv by LC/MS/MS method. It counts as ADME, organism-based. The settings on record: in vivo, read-out: Vdss. The gist of the method: as §3

For orientation: half-life means the time needed for the level to fall by half in the phase considered. A word on the IC50: it is the midpoint of a concentration-inhibition curve. Usually Cmax stands for the highest concentration seen after dosing. In general, AUC(0-t) refers to the area under the concentration-time curve up to a stated or last time point. `Cc1ccc(-n2c(=O)ccc3ccc4ccc(-c5cnn(C)c5)cc4c32)cc1NC(=O)/C=C/CN(C)C`: the values for the Activity in the data set on dengue virus type 2 [1], in the data set with dengue virus type 2 [2] and in the data set with dengue virus type 2 [3] were 65%, 95% and 4 log10FFU/ml, respectively. The half-life at 1 µM in data set [4] was found to be 15.6 min. Moreover, the IC50 was 2.42 µM in data set [5] and 0.911 µM in [6]. In [7], this molecule had a Cmax of 4510 ng/mL. The results for the AUC(0-t) in data set [8] and in data set [9] were 95.4 ng·h/mL and 8220 ng·h/mL, respectively. For the same molecule, the Vd in data set [10] came out at 9.58 L/kg.
